Data on 4 molecules can be found in ChEMBL document CHEMBL4312005, “Optimization of pyrrolizine-based Schiff bases with 4-thiazolidinone motif: Design, synthesis and investigation of cytotoxicity and anti-inflammatory potency” (Eur J Med Chem, 2020).

Each structure is given as a SMILES string.

One assay has as its system A2780. The assay can be described thus: Antiproliferative activity against human A2780 cells assessed as reduction in cell growth incubated for 72 hrs by MTT assay. In kind it is functional, cell-based. The conditions noted are these: A2780, 72 h. The method, boiled down: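 MTT assay on MCF-7, A2780, HT29 and normal MRC5 fibroblast lines (ATCC) grown in DMEM with 10% FBS. Cells exposed to compounds for 72 h, then reduced MTT read at 570 nm.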
(In general: Formazan colour is commonly taken as a measure of viable cells.)

Assay [1] deals with T1, Mitogen-activated protein kinase kinase kinase 5 (Homo sapiens) (UniProt Q99683).
T1 sequence (whole entry): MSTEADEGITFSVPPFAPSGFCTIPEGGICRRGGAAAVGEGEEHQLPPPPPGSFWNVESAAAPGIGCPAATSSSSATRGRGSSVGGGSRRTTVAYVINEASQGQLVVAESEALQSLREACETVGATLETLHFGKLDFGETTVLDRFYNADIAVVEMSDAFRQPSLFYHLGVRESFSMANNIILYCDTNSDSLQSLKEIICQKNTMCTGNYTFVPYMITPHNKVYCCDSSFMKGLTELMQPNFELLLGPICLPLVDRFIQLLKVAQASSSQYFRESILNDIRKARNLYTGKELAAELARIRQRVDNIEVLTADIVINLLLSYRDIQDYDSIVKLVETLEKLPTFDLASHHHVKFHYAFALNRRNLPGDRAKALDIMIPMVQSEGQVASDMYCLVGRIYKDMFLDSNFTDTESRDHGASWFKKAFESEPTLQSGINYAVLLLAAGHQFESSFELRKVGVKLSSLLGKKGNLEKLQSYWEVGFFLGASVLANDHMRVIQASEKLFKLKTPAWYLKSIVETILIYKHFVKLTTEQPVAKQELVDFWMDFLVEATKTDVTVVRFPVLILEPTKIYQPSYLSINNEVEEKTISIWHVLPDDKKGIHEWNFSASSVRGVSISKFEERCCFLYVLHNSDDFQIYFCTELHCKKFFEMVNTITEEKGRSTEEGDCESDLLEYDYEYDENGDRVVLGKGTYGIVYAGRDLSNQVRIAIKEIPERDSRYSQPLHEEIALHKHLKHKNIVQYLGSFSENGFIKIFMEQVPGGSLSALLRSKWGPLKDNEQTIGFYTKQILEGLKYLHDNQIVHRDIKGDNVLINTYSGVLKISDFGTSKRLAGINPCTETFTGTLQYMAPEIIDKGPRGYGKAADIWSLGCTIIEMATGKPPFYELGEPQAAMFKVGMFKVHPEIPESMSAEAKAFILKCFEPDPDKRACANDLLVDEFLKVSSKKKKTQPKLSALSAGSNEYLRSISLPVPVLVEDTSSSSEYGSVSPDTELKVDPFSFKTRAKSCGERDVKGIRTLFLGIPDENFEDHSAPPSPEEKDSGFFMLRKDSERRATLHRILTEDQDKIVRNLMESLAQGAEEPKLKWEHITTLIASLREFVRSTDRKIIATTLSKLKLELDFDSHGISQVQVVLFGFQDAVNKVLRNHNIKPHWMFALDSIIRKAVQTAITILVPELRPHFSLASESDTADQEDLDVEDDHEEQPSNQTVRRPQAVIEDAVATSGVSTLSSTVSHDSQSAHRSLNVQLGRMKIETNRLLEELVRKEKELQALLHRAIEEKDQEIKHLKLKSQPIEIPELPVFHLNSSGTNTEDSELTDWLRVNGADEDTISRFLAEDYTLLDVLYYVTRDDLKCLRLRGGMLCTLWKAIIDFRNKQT
The assay can be described thus: Inhibition of recombinant human N-terminal GST-tagged ASK1 (649 to 946 residues) expressed in baculovirus infected Sf9 insect cells assessed as enzyme activity incubated for 15 mins by [gamma-33]ATP based scintillation counting method relative to control. Further details: scale not given: the % may be the effect or the level left.

Assay [2] has as its target T2, 3-phosphoinositide-dependent protein kinase 1 (Homo sapiens) (UniProt O15530).
T2 sequence (whole entry): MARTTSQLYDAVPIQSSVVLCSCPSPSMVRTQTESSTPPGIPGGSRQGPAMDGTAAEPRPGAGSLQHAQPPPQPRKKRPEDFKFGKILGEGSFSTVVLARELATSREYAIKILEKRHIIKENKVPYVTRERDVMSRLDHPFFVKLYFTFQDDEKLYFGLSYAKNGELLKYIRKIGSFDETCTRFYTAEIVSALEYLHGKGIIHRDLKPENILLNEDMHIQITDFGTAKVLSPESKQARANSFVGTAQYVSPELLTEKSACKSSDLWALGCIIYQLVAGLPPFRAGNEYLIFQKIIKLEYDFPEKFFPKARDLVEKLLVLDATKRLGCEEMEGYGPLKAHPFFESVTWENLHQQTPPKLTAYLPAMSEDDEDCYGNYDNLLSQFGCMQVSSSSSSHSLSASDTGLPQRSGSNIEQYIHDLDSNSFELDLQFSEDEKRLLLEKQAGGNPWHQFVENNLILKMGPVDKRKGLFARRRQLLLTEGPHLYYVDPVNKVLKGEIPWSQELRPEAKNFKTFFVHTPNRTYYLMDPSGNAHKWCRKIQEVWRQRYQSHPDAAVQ
The assay can be described thus: Inhibition of recombinant human N-terminal His-tagged full length PDK1 expressed in baculovirus infected Sf9 insect cells assessed as enzyme activity incubated for 15 mins by [gamma-33]ATP based scintillation counting method relative to control. Further details: scale not given: the % may be the effect or the level left.

Assay [3] deals with T3, Serine/threonine-protein kinase Sgk1 (Homo sapiens) (UniProt O00141).
T3 sequence (whole entry): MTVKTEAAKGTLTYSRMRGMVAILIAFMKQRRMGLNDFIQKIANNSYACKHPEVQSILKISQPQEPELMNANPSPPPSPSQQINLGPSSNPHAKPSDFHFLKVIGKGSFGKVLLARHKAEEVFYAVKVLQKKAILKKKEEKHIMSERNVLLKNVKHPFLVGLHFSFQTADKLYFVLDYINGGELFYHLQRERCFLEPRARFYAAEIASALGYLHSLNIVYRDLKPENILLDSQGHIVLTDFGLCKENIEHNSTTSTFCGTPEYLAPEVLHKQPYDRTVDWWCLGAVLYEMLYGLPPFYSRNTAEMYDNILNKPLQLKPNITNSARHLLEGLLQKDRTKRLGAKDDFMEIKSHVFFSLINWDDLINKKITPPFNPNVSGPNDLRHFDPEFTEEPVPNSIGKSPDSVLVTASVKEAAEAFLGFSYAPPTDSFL
The assay can be described thus: Inhibition of recombinant human N-terminal GST-tagged SGK1 (60 to end residues) expressed in baculovirus infected Sf9 insect cells assessed as enzyme activity incubated for 15 mins by [gamma-33]ATP based scintillation counting method relative to control. Also on record: scale not given: the % may be the effect or the level left.

What is called IC50 is the concentration that gives 50% inhibition.

For `CC(C)C/C=N/c1c(C#N)c2n(c1C(=O)Nc1ccc(Br)cc1)CCC2`, in the assay on A2780, the IC50 is 520 nM. Moreover, the Activity came to 26% in assay [1], 28% in assay [2] and 7% in assay [3].

Take `Cc1ccc(NC(=O)c2ccc(CN3CCN(C)CC3)cc2)cc1Nc1nccc(-c2cccnc2)n1`: the Activity came out at 5% in assay [1], 34% in assay [2] and 3% in assay [3].

Consider `CC/C=N/c1c(C#N)c2n(c1C(=O)Nc1ccccc1)CCC2`, for which, in the assay on A2780, the IC50 worked out at 15600 nM. Further, the Activity is -14% in assay [1], -15% in assay [2] and -14% in assay [3].

In the case of `CCC1SCC(=O)N1c1c(C#N)c2n(c1C(=O)Nc1ccccc1)CCC2` (stereo not given), the IC50 with A2780 turned out to be 220 nM. Besides, the figures for the Activity in assay [1], in assay [2] and in assay [3] were -3%, -11% and 8%, respectively.
